Bioassay records (PubChem)
TAAR1 antag: human TAAR1 antagonism | CHO RD-HGA16 TAAR1, Fluo-8 calcium fluorescence, antagonist | inhibition, % at 3 µM | Q96RJ0 | actives 1.5% (n = 360,000) | AID 624466;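 active means inhibition above a per-plate cutoff, the mean inhibition of test compounds on that plate plus 3 SD, cut at about 49% in these data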
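Test system: RD-HGA16 CHO cells with stable hTAAR1 and Gα16 / Probe or stimulus: EC80 β-phenethylamine stimulus / Times: seeding 17-24 h prior, 75-min 37 °C, 30-min RT dye loading / Detection: Fluo-8 calcium-sensitive fluorescence / Read-out basis: % inhibition scaled between DMSO and EC80 PEA controls / Repeats: singlicate, one well per test compound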
OXTR potentiator: human OXTR potentiation; CHO-OTR cells, Fluo-8 calcium fluorescence, potentiator mode; 0% = oxytocin EC15, 100% = EC100; activation, % at 3 µM; actives 0.061% (n = 320,000);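 active means activation above that plate's cutoff, the mean activation of tested compounds plus 3 SD, cut at about 6.6% in these data, passing the limit was not always enough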
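Material: human OTR in CHO cells. Compound: 3.0 µM, one dose. Timing: compound 6 min at room temperature before oxytocin, 100 s read. Evaluation: % activation of max/min ratio relative to oxytocin controls. Replication: single well per compound, singlicate. Signal: Fluo-8 calcium dye fluorescence.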
OXTR agonist: human OXTR agonism; actives 0.32% (n = 320,000); AID 2435; activation, % at 3 µM; CHO-OTR cells, Fluo-8 calcium fluorescence; normalized: DMSO 0%, oxytocin 100%;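 active means activation above the mean of all tested compounds plus 3 SD, cutoff set per screening run, cut at about 20% in these data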;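 further: peak over basal fluorescence ratio from a 100 s FLIPR kinetic read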
TAAR1 agonist: human TAAR1 agonism; Q96RJ0; CHO RD-HGA16 TAAR1, Fluo-8 calcium fluorescence; vehicle wells 0%, saturating PEA agonist 100%; activation, % at 3 µM; actives 0.99% (n = 360,000);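 active means activation above the mean activation of all test compounds in the run plus 3 SD, cut at about 38% in these data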
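test system = CHO RD-HGA16 cells carrying human TAAR1 plus Gα16 | schedule = 17-24 h seeding, 75 min 37 °C dye, 30 min RT | compound dosing = 3 µM single concentration | control set = DMSO and PEA EC100 | replicates = n 1 | signal = Fluo-8 fluorescence, 5 s baseline then 140 s kinetic read | measure = percent activation vs PEA EC100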
V1aR counter: activates human V1a receptor in oxytocin agonist counter-screen | P37288 | CHO-V1R cells, Fluo-8 calcium fluorescence, agonist mode; 0% DMSO, 100% 3 nM vasopressin | activation, % at 3 µM | actives 0.25% (n = 320,000) | AID 2797;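 active means activation above the mean activation of all tested compounds plus 3 SD, per screening run, cut at about 20% in these data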;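 further: signal is peak over basal fluorescence ratio across a 100 second FLIPR read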
Target sequence (P37288 whole entry, looked up): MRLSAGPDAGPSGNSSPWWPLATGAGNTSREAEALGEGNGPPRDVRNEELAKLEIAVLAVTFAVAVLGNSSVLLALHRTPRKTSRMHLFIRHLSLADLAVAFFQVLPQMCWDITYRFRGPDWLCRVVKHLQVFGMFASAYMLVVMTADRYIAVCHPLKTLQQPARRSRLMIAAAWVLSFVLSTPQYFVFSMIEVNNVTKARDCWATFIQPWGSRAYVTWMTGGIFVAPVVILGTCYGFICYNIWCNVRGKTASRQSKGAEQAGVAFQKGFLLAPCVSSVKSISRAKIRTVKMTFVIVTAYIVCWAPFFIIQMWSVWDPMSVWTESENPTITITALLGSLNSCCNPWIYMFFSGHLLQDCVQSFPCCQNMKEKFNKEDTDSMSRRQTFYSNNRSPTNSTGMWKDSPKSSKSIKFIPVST
TAAR1 nonsel count: nonselective antagonist in TAAR1 antagonist counter-screen; shares compounds with TAAR1 antag; counterscreen cell line, calcium fluorescence, antagonist mode; inhibition, % at 3 µM; actives 77% (n = 2,400); AID 651780; in the data active means inhibition above about 22%;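 further: CHO-Ga16 host cells stimulated with ATP at an EC80 level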
TAAR1 ant conf: human TAAR1 antagonism, confirmed. shares compounds with TAAR1 antag. TAAR1-expressing cells, fluorescence antagonist read-out. inhibition, % at 3 µM. actives 40% (n = 2,400). AID 651785; in the data active means inhibition above about 49%;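 further: CHO-Ga16 host cells challenged with agonist PEA near its EC80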
Ga16 ag counter: nonselective Ga16 agonism, counter-screen; shares compounds with TAAR1 antag; Ga16-expressing cells, calcium fluorescence, agonist counterscreen; activation, % at 3 µM; actives 18% (n = 2,400); AID 651953; in the data active means activation above about 12%
TAAR1 ag counter: counter-screen for human TAAR1 antagonists: TAAR1 agonists | shares compounds with TAAR1 antag | hTAAR1 cell line, fluorescence activation, agonist mode | activation, % at 3 µM | actives 2% (n = 2,400); in the data active means activation above about 37%;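 further: CHO cells stably expressing TAAR1 with calcium dye readout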
Large screens that a line does not name were inactive (follow-up assays come after a bar, where shown). Only some compounds are listed: those with a hit (about 2.3% of all), similar ones and a draw of the others.

O=C(Nc1cccc(S(=O)(=O)NC2=NCCCCC2)c1)c1cc(-c2ccco2)nc2ccccc12	TAAR1 antag 50.9 | TAAR1 nonsel count 30.3 | TAAR1 ant conf inactive | Ga16 ag counter inactive | TAAR1 ag counter inactive
COc1ccc(C2CC(=O)C(c3ccccc3)=CN2Cc2ccccc2)cc1 (centres undefined)	TAAR1 antag 58 (no result: OXTR potentiator, OXTR agonist, V1aR counter) | TAAR1 nonsel count 28 | TAAR1 ant conf inactive | Ga16 ag counter inactive | TAAR1 ag counter inactive
O=C1CCc2cc(S(=O)(=O)NCCc3ccc(Cl)cc3)cc3c2N1CC3	none (no result: OXTR potentiator, OXTR agonist, V1aR counter)
COc1ccc(N2CCN(CCC(O)c3ccc4ccccc4c3)CC2)cc1 (centres undefined)	none
CCN1CCN(C(c2cccnc2)c2c(NC(=O)c3ccco3)sc(C)c2C)CC1 (centres undefined)	none
O=C(CCCC(=O)NN=Cc1ccccc1Cl)NN=Cc1ccccc1Cl	TAAR1 antag 51 (no result: OXTR potentiator, OXTR agonist, V1aR counter) | TAAR1 nonsel count inactive | TAAR1 ant conf inactive | Ga16 ag counter inactive | TAAR1 ag counter inactive
CCOCCCNC(=O)C(c1ccc(C)cc1)N(Cc1cccs1)C(=O)c1ccccn1 (centres undefined)	TAAR1 antag 60.8 | TAAR1 nonsel count 30.5 | TAAR1 ant conf 55.4 | Ga16 ag counter 12.0 | TAAR1 ag counter inactive
COc1ccc(NC(=O)CN(c2ccc(OC)cc2)S(=O)(=O)c2ccc(OC)c(OC)c2)cc1	TAAR1 antag 51 | TAAR1 nonsel count 23 | TAAR1 ant conf inactive | Ga16 ag counter inactive | TAAR1 ag counter inactive
O=[N+]([O-])c1ccc(-c2c(-c3ccccc3)ncc3cc(F)ccc23)cc1	TAAR1 antag 82 | TAAR1 nonsel count inactive | TAAR1 ant conf 55 | Ga16 ag counter inactive | TAAR1 ag counter inactive
COC(=O)C1c2ccccc2-c2ccccc21	none (no result: OXTR potentiator, OXTR agonist, V1aR counter)
C=CCNC(=O)/C(=C\C=C\c1ccccc1)NC(=O)c1ccccc1Cl	TAAR1 antag 62 | TAAR1 nonsel count 25 | TAAR1 ant conf inactive | Ga16 ag counter inactive | TAAR1 ag counter inactive
CCc1cc2c(nc1CC)CCCN2S(=O)(=O)c1c(C)noc1C	none (no result: OXTR potentiator, OXTR agonist, V1aR counter)
CC(C)C(=O)Nc1ccc(C(=O)CSc2nnc(C3CC3)n2C2CC2)cc1	none
COc1ccc(C2=NOC(Cn3nc(-c4ccccc4)cc3C(=O)NCc3ccc(C)cc3)C2)cc1 (centres undefined)	none
COc1ccc(N2C(=O)c3n[nH]c(C)c3C2c2ccc(F)cc2)cc1 (centres undefined)	none (no result: OXTR potentiator, OXTR agonist, V1aR counter)
COc1ccc(N(CC(=O)Nc2cccc(C(C)=O)c2)S(=O)(=O)c2ccc(NC(C)=O)cc2)cc1	TAAR1 antag 61 (no result: OXTR potentiator, OXTR agonist, V1aR counter) | TAAR1 nonsel count 35 | TAAR1 ant conf 55 | Ga16 ag counter inactive | TAAR1 ag counter inactive
O=C(Nc1cccc(S(=O)(=O)N2CCCCC2)c1)c1ccc(Cl)nc1	none
Cc1ccc(OCC(=O)Nc2ccc(N3CCN(C(=O)c4ccco4)CC3)cc2)cc1C	none
O=c1oc2ccccc2cc1-c1nc2c(s1)CCc1ccccc1-2	none
O=C(c1cnc(N2CCN(c3ncccn3)CC2)c2ccccc12)N1CCN(c2ncccn2)CC1	TAAR1 antag 59.3 | TAAR1 nonsel count 31.7 | TAAR1 ant conf 49.4 | Ga16 ag counter inactive | TAAR1 ag counter inactive
CC(C)(C)c1ccc(Cn2c(=O)cnc3ccccc32)cc1	none
COc1ccc(Cc2nc3ccc(C(=O)N(C)CC4COCCO4)cc3o2)cc1 (centres undefined)	none
